What was measured:
Format in all cases: functional
Conditions in all cases: route intraperitoneal
[1] = system: Rattus norvegicus; assay: Hypoglycemic activity in rat assessed as blood glucose level per 100 ml at 70 mg/kg, ip after 90 mins
Summary of the method: (§1)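 Narcotized rats, six per experiment; blood sugar measured before and 90 min after intraperitoneal dosing (70 and 100 mg/kg used in study). Glucose determined by o-toluidine reaction in acid medium. Values are mean of six rats ± 2 s. Classed hyper- or hypoglycemic by Student's t test, before vs after, when α < 0.01.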

[2] = system: Rattus norvegicus; assay: Hyperglycemic activity in rat assessed as blood glucose level per 100 ml at 70 mg/kg, ip after 90 mins; summary of the method: as §1
[3] = system: Rattus norvegicus; assay: Effect on blood glucose level per 100 ml in rat at 70 mg/kg, ip after 90 mins; summary of the method: as §1

## CCCCCOc1ccc(S(=O)(=O)NC(=S)NCCCC)c(C)c1
[1]
  Activity: 129 mg

## CCCCOc1ccc(S(=O)(=O)NC(=O)NC)c(C)c1
[2]
  Activity: 96 mg

## CCNC(=O)NS(=O)(=O)c1ccc(OC)cc1C
[2]
  Activity: 135 mg

## CCCCNC(=O)NS(=O)(=O)c1ccc(OCCCC)cc1C
[2]
  Activity: 113 mg

## CCCCNC(=S)NS(=O)(=O)c1ccc(C)cc1C
[1]
  Activity: 119 mg

## CCCCCOc1ccc(S(=O)(=O)NC(=O)NCCCC)c(C)c1
[2]
  Activity: 79 mg

## CCCCOc1ccc(S(=O)(=O)NC(=S)NC)c(C)c1
[1]
  Activity: 77 mg

## CCCCNC(=O)NS(=O)(=O)c1ccc(C)cc1C
[1]
  Activity: 102 mg

## CCCCNC(=S)NS(=O)(=O)c1ccc(OCCC)cc1C
[2]
  Activity: 160 mg

## COc1ccc(S(=O)(=O)NC(=S)NCc2ccccc2)c(C)c1
[1]
  Activity: 97 mg

## CCCNC(=S)NS(=O)(=O)c1ccc(OC)cc1C
[2]
  Activity: 153 mg

## CCCCNC(=O)NS(=O)(=O)c1ccc(OCCC)cc1C
[1]
  Activity: 130 mg

## CCCCNC(=O)NS(=O)(=O)c1ccc(OC)cc1C
[3]
  Activity: 114 mg

## CCOc1ccc(S(=O)(=O)NC(N)=O)c(C)c1
[2]
  Activity: 103 mg

## COc1ccc(S(=O)(=O)NC(=O)NCc2ccccc2)c(C)c1
[1]
  Activity: 104 mg

## COc1ccc(S(=O)(=O)NC(N)=O)c(C)c1
[2]
  Activity: 97 mg

## CCCCNC(=S)NS(=O)(=O)c1ccc(NC(C)=O)cc1C
[1]
  Activity: 116 mg

## CCCCNC(=O)NS(=O)(=O)c1ccc(OCC)cc1C
[1]
  Activity: 114 mg

## CNC(=O)NS(=O)(=O)c1ccc(OC)cc1C
[2]
  Activity: 142 mg

## CCCNC(=O)NS(=O)(=O)c1ccc(OC)cc1C
[2]
  Activity: 135 mg

## CCCCNC(=S)NS(=O)(=O)c1ccc(OCC)cc1C
[1]
  Activity: 99 mg

## CCCCNC(=O)NS(=O)(=O)c1ccc(NC(C)=O)cc1C
[1]
  Activity: 112 mg
